From ChEMBL document CHEMBL5331144, “Design, Synthesis, and Biological Evaluation of 2-Hydroxy-4-phenylthiophene-3-carbonitrile as PD-L1 Antagonist and Its Comparison to Available Small Molecular PD-L1 Inhibitors” (J Med Chem, 2023)
Calls of active or inactive are those of the source. The rule behind the calls is not given here.

What was measured:
[1] = target: Programmed cell death protein 1/Programmed cell death 1 ligand 1 (Homo sapiens) (UniProt Q15116+Q9NZQ7); assay: Inhibition of human PD-1/PD-L1 interaction assessed as induction of PD-L1 dimerization at 1:1 molar ratio by 1H-15N HMQC NMR analysis; assay type: protein-complex assay
How it was run: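 Recombinant human PD-L1 (residues 18–134), expressed in E. coli BL21(DE3), refolded and purified by SEC in PBS pH 7.4. 1D and 2D NMR spectra recorded for apo protein and with ligand at 1:1 molar ratio.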

Jurkat = assay: Cytotoxicity against human Jurkat T cells overexpressing PD-1 with luciferase reporter under the control of NFAT promoter at higher concentration incubated for 48 hrs by redox dye mix based analysis; assay type: toxicity, cell-based
How it was run: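 Jurkat PD-1 effector cells (PD-1 overexpressing, luciferase reporter under NFAT promoter), 5000 cells/well, grown in RPMI 1640 with 10% FBS and 2 mM L-glutamine. Exposed 48 h to increasing compound concentrations, with DMSO held constant; DMSO alone as control. Values are mean ± SD of at least three independent experiments.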

[2] = Ex vivo drug localization in peripheral part of formalin fixed paraffin embedded tumor of human NCI-H358 cells expressing PD-L1 by immunohistochemistry staining based analysis; assay type: ADME, tissue-based, Neoplasm
How it was run: (§1)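 FFPE xenograft tumours (ES2 or H358, PD-L1+/– knockout pairs) cut to 4 μm, deparaffinized at 60 °C with xylene, rehydrated, citrate pH 6.0 heat retrieval. Autoradiography: 30 min incubation with freshly formulated 18F-tracer at 0.2 MBq/mL, washed with cold PBS and water, dried, phosphor-plate exposure and quantification. Adjacent sections stained by IHC with anti-PD-L1 (5 μg/mL, clone 28-8, 60 min), DAB, hematoxylin counterstain.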

[3] = Ex vivo biodistribution in formalin fixed paraffin embedded tumor of human NCI-H358 cells expressing PD-L1 by immunohistochemistry staining based analysis relative to control; assay type: ADME, Neoplasm; how it was run: as §1
[4] = Ex vivo biodistribution in snap-frozen human tonsils overexpressing PD-L1 by autoradiography; assay type: ADME, Tonsil
How it was run: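 Snap-frozen human tonsil sections, 10 min cold acetone, then 30 min incubation with freshly formulated 18F-tracer at 0.2 MBq/mL. Washed twice with cold PBS and once with water, dried, exposed to phosphor plates and quantified by phosphor imaging.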

[5] = Ex vivo biodistribution in formalin fixed paraffin embedded tumor of human ES2 cells expressing PD-L1 by immunohistochemistry staining based analysis relative to control; assay type: ADME, Neoplasm; conditions: es-2; how it was run: as §1

SMILES | inhibition [1] | Activity (Jurkat) | Drug uptake [2] | Drug uptake [3] | Drug uptake [4] | Drug uptake [5]
N#Cc1c(-c2ccc(F)cc2)csc1OCc1ccc(CN)cc1 | Active | Toxic | – | – | – | –
Cc1c(COc2cc(OCc3cccc(C#N)c3)c(CN3C[C@@H](F)C[C@@H]3C(=O)O)cc2Cl)cccc1-c1ccc2c(c1)OCCO2 | – | Toxic | – | – | – | –
Cc1c(COc2cc(OCc3cccc(C#N)c3)c(CN3C[C@H](O)C[C@@H]3C(=O)O)cc2Cl)cccc1-c1ccc2c(c1)OCCO2 | Active | Toxic | – | – | – | –
Cc1c(COc2cc(OCc3cccc(C#N)c3)c(CN3C[C@@H]([18F])C[C@@H]3C(=O)O)cc2Cl)cccc1-c1ccc2c(c1)OCCO2 | – | – | Active | 40% | Active | –
N#Cc1c(-c2ccc([18F])cc2)csc1OCc1ccc(CN)cc1 | – | – | Active | 40% | Active | Not Active
